# Measured values from ChEMBL document CHEMBL4011643, “Triaryl Benzimidazoles as a New Class of Antibacterial Agents against Resistant Pathogenic Microorganisms” (J Med Chem, 2017).
# Calls of active or inactive are those of the source.
# Columns and labels:
# Acinetobacter baumannii [1] = assay: Ratio of MIC for Acinetobacter baumannii ATCC 17978 in absence of PMBN to MIC for Acinetobacter baumannii ATCC 17978 in presence of PMBN; assay type: functional
# In short: (§1)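 Fold change: MIC without divided by MIC with 30 μg/mL PMBN. Both MICs were by TSB broth microdilution, with an OD600 <0.1 cutoff at 20 h.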
# Staphylococcus aureus [2] = assay: Bactericidal activity against methicillin-resistant Staphylococcus aureus EMRSA-15 assessed as time required to kill bacteria by >6 log10CFU/ml at 4 times MIC by Miles Misra dilution method; assay type: functional
# In short: (§2)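 Flasks of TSB inoculated at ~10^6 cfu/mL, compound added at 4 × MIC, shaken at 200 rpm and 37 °C. Samples taken at 1, 2, 4, 6 and 24 h and plated by Miles Misra dilution for CFU/mL. Bactericidal means a loss of >3 log CFU/mL. Three independent repeats, error bars SD.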
# Acinetobacter baumannii [3] = assay: Ratio of MIC for Acinetobacter baumannii AYE in absence of Pa-beta-N to MIC for Acinetobacter baumannii AYE in presence of Pa-beta-N; assay type: functional
# In short: (§3)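 Both MICs were by TSB broth microdilution, with an OD600 <0.1 cutoff at 20 h.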
# Klebsiella pneumoniae [4] = assay: Antibacterial activity against Klebsiella pneumoniae M6 after 20 hrs in the presence of Pa-beta-N and magnesium ions by broth microdilution method; assay type: functional; settings: M6, 20 h
# In short: (§4)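 Broth microdilution in Tryptic Soy Broth, done in triplicate. Growth was read as OD600 after 20 h. MIC is the lowest drug concentration giving OD600 below 0.1.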
# Enterococcus faecalis [5] = assay: Bactericidal activity against vancomycin-resistant Enterococcus faecalis NCTC 12201 assessed as time required to kill bacteria by >6 log10CFU/ml at 4 times MIC by Miles Misra dilution method; assay type: functional; in short: as §2
# Staphylococcus aureus [6] = assay: Antibacterial activity against methicillin-sensitive Staphylococcus aureus ATCC 9144 after 20 hrs by broth microdilution method; assay type: functional; settings: ATCC 9144, 20 h; in short: as §4
# Klebsiella pneumoniae [7] = assay: Ratio of MIC for Klebsiella pneumoniae M6 in absence of Pa-beta-N to MIC for Klebsiella pneumoniae M6 in presence of Pa-beta-N; assay type: functional; in short: as §3
# Acinetobacter baumannii [8] = assay: Ratio of MIC for Acinetobacter baumannii AYE in absence of PMBN to MIC for Acinetobacter baumannii AYE in presence of PMBN; assay type: functional; in short: as §1
# Pseudomonas aeruginosa [9] = assay: Antibacterial activity against Pseudomonas aeruginosa PAO1 after 20 hrs in the presence of Pa-beta-N and magnesium ions by broth microdilution method; assay type: functional; settings: PAO1, 20 h; in short: as §4
# Pseudomonas aeruginosa [10] = assay: Antibacterial activity against Pseudomonas aeruginosa NCTC 13437 after 20 hrs by broth microdilution method; assay type: functional; settings: NCTC 13437, 20 h; in short: as §4
# Acinetobacter baumannii [11] = assay: Antibacterial activity against Acinetobacter baumannii AYE after 20 hrs in the presence of Pa-beta-N and magnesium ions by broth microdilution method; assay type: functional; in short: as §4
# Pseudomonas aeruginosa [12] = assay: Ratio of MIC for Pseudomonas aeruginosa NCTC 13437 in absence of Pa-beta-N to MIC for Pseudomonas aeruginosa NCTC 13437 in presence of Pa-beta-N; assay type: functional; in short: as §3
# Pseudomonas aeruginosa [13] = assay: Ratio of MIC for Pseudomonas aeruginosa PAO1 in absence of PMBN to MIC for Pseudomonas aeruginosa PAO1 in presence of PMBN; assay type: functional; in short: as §1
# Klebsiella pneumoniae [14] = assay: Antibacterial activity against Klebsiella pneumoniae NCTC 13368 after 20 hrs by broth microdilution method; assay type: functional; settings: NCTC 13368, 20 h; in short: as §4
# Klebsiella pneumoniae [15] = assay: Antibacterial activity against Klebsiella pneumoniae NCTC 13368 after 20 hrs in the presence of Pa-beta-N and magnesium ions by broth microdilution method; assay type: functional; settings: NCTC 13368, 20 h; in short: as §4
# Pseudomonas aeruginosa [16] = assay: Antibacterial activity against Pseudomonas aeruginosa PAO1 after 20 hrs by broth microdilution method; assay type: functional; settings: PAO1, 20 h; in short: as §4
# Acinetobacter baumannii [17] = assay: Antibacterial activity against Acinetobacter baumannii AYE after 20 hrs in the presence of PMBN by broth microdilution method; assay type: functional; in short: as §4
# Enterococcus faecalis [18] = assay: Bactericidal activity against vancomycin-resistant Enterococcus faecalis NCTC 12201 at 4 times MIC after 10 hrs by Miles Misra dilution method; assay type: functional
# Enterococcus faecalis [19] = assay: Antibacterial activity against vancomycin-resistant Enterococcus faecalis NCTC 12201 after 20 hrs by broth microdilution method; assay type: functional; settings: NCTC 12201, 20 h
# In short: (§5)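 Broth microdilution in Tryptic Soy Broth; growth read as OD600 after 20 h. MIC taken as the lowest drug concentration giving OD600 below 0.1. Run in triplicate.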
# Acinetobacter baumannii [20] = assay: Antibacterial activity against Acinetobacter baumannii ATCC 17978 after 20 hrs by broth microdilution method; assay type: functional; settings: ATCC 17978, 20 h; in short: as §4
# Acinetobacter baumannii [21] = assay: Antibacterial activity against Acinetobacter baumannii ATCC 17978 after 20 hrs in the presence of PMBN by broth microdilution method; assay type: functional; settings: ATCC 17978, 20 h; in short: as §4
# Enterococcus faecalis [22] = assay: Antibacterial activity against vancomycin-sensitive Enterococcus faecalis NCTC 775 after 20 hrs by broth microdilution method; assay type: functional; settings: NCTC 775, 20 h; in short: as §4
# [23] = Stabilization of FAM/TAMRA-labeled AT-rich DNA duplex (unknown origin) assessed as change in melting temperature at 5 uM by FRET-based assay
# In short: (§6)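 FRET melting of a FAM/TAMRA-labelled AT-rich oligonucleotide, 400 nM working solution in 50 mM potassium, 50 mM cacodylate, pH 7.4. DNA was annealed at 85 °C for 6 min, then held at 25 °C for 5 h, and mixed 1:1 with sample. Fluorescence was read every 0.5 °C from 30 to 100 °C, with a 30 s hold per step. ΔTm is measured against the blank, in triplicate.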
# Pseudomonas aeruginosa [24] = assay: Antibacterial activity against Pseudomonas aeruginosa PAO1 after 20 hrs in the presence of PMBN by broth microdilution method; assay type: functional; settings: PAO1, 20 h; in short: as §4
# Klebsiella pneumoniae [25] = assay: Ratio of MIC for Klebsiella pneumoniae NCTC 13368 in absence of Pa-beta-N to MIC for Klebsiella pneumoniae NCTC 13368 in presence of Pa-beta-N; assay type: functional; in short: as §3
# Pseudomonas aeruginosa [26] = assay: Antibacterial activity against Pseudomonas aeruginosa NCTC 13437 after 20 hrs in the presence of PMBN by broth microdilution method; assay type: functional; settings: NCTC 13437, 20 h; in short: as §4
# Staphylococcus aureus [27] = assay: Antibacterial activity against methicillin-resistant Staphylococcus aureus MRSA252 after 20 hrs by broth microdilution method; assay type: functional; settings: MRSA252, 20 h; in short: as §5
# Acinetobacter baumannii [28] = assay: Ratio of MIC for Acinetobacter baumannii ATCC 17978 in absence of Pa-beta-N to MIC for Acinetobacter baumannii ATCC 17978 in presence of Pa-beta-N; assay type: functional; in short: as §3
# Pseudomonas aeruginosa [29] = assay: Antibacterial activity against Pseudomonas aeruginosa NCTC 13437 after 20 hrs in the presence of Pa-beta-N and magnesium ions by broth microdilution method; assay type: functional; settings: NCTC 13437, 20 h; in short: as §4
# Klebsiella pneumoniae [30] = assay: Antibacterial activity against Klebsiella pneumoniae NCTC 13368 after 20 hrs in the presence of PMBN by broth microdilution method; assay type: functional; settings: NCTC 13368, 20 h; in short: as §4
# Staphylococcus aureus [31] = assay: Antibacterial activity against methicillin-resistant Staphylococcus aureus EMRSA-15 after 20 hrs by broth microdilution method; assay type: functional; settings: EMRSA-15, 20 h; in short: as §5
# Acinetobacter baumannii [32] = assay: Antibacterial activity against Acinetobacter baumannii ATCC 17978 after 20 hrs in the presence of Pa-beta-N and magnesium ions by broth microdilution method; assay type: functional; settings: ATCC 17978, 20 h; in short: as §4
# Klebsiella pneumoniae [33] = assay: Antibacterial activity against Klebsiella pneumoniae M6 after 20 hrs by broth microdilution method; assay type: functional; settings: M6, 20 h; in short: as §4
# [34] = Stabilization of FAM/TAMRA-labeled AT-rich DNA duplex (unknown origin) assessed as change in melting temperature at 1 uM by FRET-based assay; in short: as §6
# Pseudomonas aeruginosa [35] = assay: Ratio of MIC for Pseudomonas aeruginosa NCTC 13437 in absence of PMBN to MIC for Pseudomonas aeruginosa NCTC 13437 in presence of PMBN; assay type: functional; in short: as §1
# Acinetobacter baumannii [36] = assay: Antibacterial activity against Acinetobacter baumannii AYE after 20 hrs by broth microdilution method; assay type: functional; in short: as §4
# Enterococcus faecium = assay: Antibacterial activity against vancomycin-resistant Enterococcus faecium NCTC 12204 after 20 hrs by broth microdilution method; assay type: functional; settings: NCTC 12204, 20 h; in short: as §5
# Staphylococcus aureus [37] = assay: Bactericidal activity against methicillin-resistant Staphylococcus aureus EMRSA-15 at 4 times MIC after 10 hrs by Miles Misra dilution method; assay type: functional
# Klebsiella pneumoniae [38] = assay: Ratio of MIC for Klebsiella pneumoniae M6 in absence of PMBN to MIC for Klebsiella pneumoniae M6 in presence of PMBN; assay type: functional; in short: as §1
# [39] = Cytotoxicity against human HeLa cells assessed as cell viability at 25 uM after 24 hrs by MTT assay; assay type: cell-based; settings: read-out: Activity
# In short: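 HeLa cells, 10000 per well, were grown at 37 °C in 5% CO2 and allowed to settle for 24 h. Compound was then added in triplicate for 24 h of continuous exposure. Viability was read by MTT colorimetry, with absorbance at 570 nm.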
# Klebsiella pneumoniae [40] = assay: Antibacterial activity against Klebsiella pneumoniae M6 after 20 hrs in the presence of PMBN by broth microdilution method; assay type: functional; settings: M6, 20 h; in short: as §4
# Klebsiella pneumoniae [41] = assay: Ratio of MIC for Klebsiella pneumoniae NCTC 13368 in absence of PMBN to MIC for Klebsiella pneumoniae NCTC 13368 in presence of PMBN; assay type: functional; in short: as §1
compound,measurement,setting,value
Cc1nc2ccc(C(=O)Nc3cccc(-c4ccc(-n5c(C)nc6cc(C(=O)NCCCCN(C)C)ccc65)nc4)c3)cc2[nH]1,Ratio,Acinetobacter baumannii [1],2
same,Time,Staphylococcus aureus [2],2 h
same,Ratio,Acinetobacter baumannii [3],2 - 4
same,MIC,Klebsiella pneumoniae [4],16 µg/mL
same,Time,Enterococcus faecalis [5],2 h
same,MIC,Staphylococcus aureus [6],0.5 µg/mL
same,Ratio,Klebsiella pneumoniae [7],>=4
same,Ratio,Acinetobacter baumannii [8],2
same,MIC,Pseudomonas aeruginosa [9],> 32 µg/mL
same,MIC,Pseudomonas aeruginosa [10],> 32 µg/mL
same,MIC,Acinetobacter baumannii [11],16 µg/mL
same,Ratio,Pseudomonas aeruginosa [12],2 - 4
same,Ratio,Pseudomonas aeruginosa [13],>16
same,MIC,Klebsiella pneumoniae [14],> 32 µg/mL
same,MIC,Klebsiella pneumoniae [15],32 µg/mL
same,MIC,Pseudomonas aeruginosa [16],> 32 µg/mL
same,MIC,Acinetobacter baumannii [17],8 µg/mL
same,Activity,Enterococcus faecalis [18],inactive
same,MIC,Enterococcus faecalis [19],0.25 µg/mL
same,MIC,Acinetobacter baumannii [20],> 32 µg/mL
same,MIC,Acinetobacter baumannii [21],8 µg/mL
same,MIC,Enterococcus faecalis [22],0.5 µg/mL
same,deltaTm,[23],0.6 °C
same,MIC,Pseudomonas aeruginosa [24],16 µg/mL
same,Ratio,Klebsiella pneumoniae [25],2 - 4
same,MIC,Pseudomonas aeruginosa [26],16 µg/mL
same,MIC,Staphylococcus aureus [27],2 µg/mL
same,Ratio,Acinetobacter baumannii [28],2 - 4
same,MIC,Pseudomonas aeruginosa [29],> 32 µg/mL
same,MIC,Klebsiella pneumoniae [30],32 µg/mL
same,MIC,Staphylococcus aureus [31],1 µg/mL
same,MIC,Acinetobacter baumannii [32],8 µg/mL
same,MIC,Klebsiella pneumoniae [33],> 32 µg/mL
same,deltaTm,[34],0.3 °C
same,Ratio,Pseudomonas aeruginosa [35],>16
same,MIC,Acinetobacter baumannii [36],> 32 µg/mL
same,MIC,Enterococcus faecium,≤ 0.125 µg/mL
same,Activity,Staphylococcus aureus [37],inactive
same,Ratio,Klebsiella pneumoniae [38],4
same,"viability at 24 h, 25 µM",[39],> 98%
same,MIC,Klebsiella pneumoniae [40],16 µg/mL
same,Ratio,Klebsiella pneumoniae [41],4
